The nature of data set [1]: Cytotoxicity against LPS-induced mouse BV2 cells assessed as cell viability at 10 uM pretreated for 15 mins followed by LPS-stimulation measured after 24 hrs by MTT assay relative to control. Type of data set: cell-based, BV-2. Conditions: LPS-stimulated BV2 cells, read-out: Activity. The method in brief: (§1)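 BV-2 cells, LPS-activated, exposed to compounds at 2–20 μM. Viability was measured by MTT assay and expressed as mean ± SD of three independent experiments.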
In general terms: Tetrazolium dyes change colour on reduction, which living cells bring about.

Data set [2] concerns BV-2. The data set is described as follows: Antineuroinflammatory activity in mouse BV2 cells assessed as inhibition of LPS-induced nitric oxide production by measuring nitrite levels at 20 uM pretreated for 15 mins followed by LPS-stimulation measured after 24 hrs by colorimetric method (reference value: 15 +/- 1 uM). The class given is functional.
Data set [3] in a line: Cytotoxicity against LPS-induced mouse BV2 cells assessed as cell viability at 5 uM pretreated for 15 mins followed by LPS-stimulation measured after 24 hrs by MTT assay relative to control. Type of data set: cell-based, BV-2. Particulars: LPS-stimulated BV2 cells, read-out: Activity. An outline of the steps:
as §1

The nature of data set [4]: Cytotoxicity against LPS-induced mouse BV2 cells assessed as cell viability at 2 uM pretreated for 15 mins followed by LPS-stimulation measured after 24 hrs by MTT assay relative to control. The class given is cell-based, BV-2. Conditions: LPS-stimulated BV2 cells, read-out: Activity. The method in brief:
as §1

Data set [5] in a line: Cytotoxicity against LPS-induced mouse BV2 cells assessed as cell viability at 20 uM pretreated for 15 mins followed by LPS-stimulation measured after 24 hrs by MTT assay relative to control. The class given is cell-based, BV-2. Conditions: LPS-stimulated BV2 cells, read-out: Activity. The method in brief:
as §1

The test system of data set [6] is BV-2. The data set can be described thus: Antineuroinflammatory activity in mouse BV2 cells assessed as inhibition of LPS-induced nitric oxide production pretreated for 15 mins followed by LPS-stimulation measured after 24 hrs by colorimetric method. Type of data set: functional, cell-based.
In data set [7] the test system is BV-2. The data set can be described thus: Antineuroinflammatory activity in mouse BV2 cells assessed as inhibition of LPS-induced nitric oxide production at 5 uM pretreated for 15 mins followed by LPS-stimulation measured after 24 hrs by colorimetric method relative to control. The class given is functional.
Data set [8] relates to BV-2. The data set is described as follows: Antineuroinflammatory activity in mouse BV2 cells assessed as inhibition of LPS-induced nitric oxide production at 20 uM pretreated for 15 mins followed by LPS-stimulation measured after 24 hrs by colorimetric method relative to control. Type of data set: functional.

Experimental findings from ChEMBL document CHEMBL4118059, “Hirsutane-Type Sesquiterpenes with Inhibitory Activity of Microglial Nitric Oxide Production from the Red Alga-Derived Fungus Chondrostereum sp. NTOU4196” (J Nat Prod, 2017) are described below.

Regarding `C=C1C(=O)C[C@]2(O)[C@H](O)C3=C(CC(C)(C)C3=O)[C@]12C`, the viability at 24 h, 10 µM in data set [1] was 89%. The Activity in the data set on BV-2 [2] was found to be 10 µM. In addition, in data set [3], the viability at 24 h, 5 µM worked out at 95%. Further, the viability at 24 h, 2 µM in data set [4] was 95%. Further, in data set [5], the viability at 24 h, 20 µM turned out to be 69%.

Consider `COc1cc(/C=C/C(=O)CC(=O)/C=C/c2ccc(O)c(OC)c2)ccc1O` [CURCUMIN], for which the 50% inhibitory concentration (IC50) – broadly, the point on the concentration scale where inhibition reaches its midpoint – in the data set on BV-2 [6] stood at 6 µM.

On to `C=C1C(=O)C[C@@]2(OC)C[C@]3(O)CC(C)(C)C[C@@H]3[C@]12C`, for which the viability at 24 h, 10 µM in data set [1] came out at 11%. The Activity in the data set on BV-2 [2] came out at 4 µM. For the same molecule, in data set [3], the viability at 24 h, 5 µM was determined as 30%. For the same molecule, the viability at 24 h, 2 µM in data set [4] amounted to 47%. The viability at 24 h, 20 µM in data set [5] was determined as 11%.

Take `C[C@@H]1[C@@H](O)C[C@]2(O)[C@H](O)[C@H]3CC(C)(C)C[C@H]3[C@]12C`: the Activity in the data set on BV-2 [2] was 12 µM. For the same molecule, the viability at 24 h, 20 µM in data set [5] worked out at 83%.

With `C[C@H]1[C@H](O)C[C@@]2(O)C[C@]3(O)CC(C)(C)C[C@@H]3[C@@]12C`, the Activity in the data set on BV-2 [2] came out at 13 µM.

For the molecule `C[C@@H]1[C@@H](O)C[C@]2(O)C=C3C(=CC(C)(C)[C@@H]3O)[C@]12C`, the Activity in the data set with BV-2 [2] was 11 µM. In addition, the viability at 24 h, 20 µM in data set [5] worked out at 93%.

`C[C@H]1C(=O)C[C@]2(O)C[C@@]3(O)CC(C)(C)C[C@H]3[C@]12C`: the Activity in the data set with BV-2 [2] is 11 µM.

On to `C[C@@H]1C(=O)C[C@]2(O)C[C@@]3(O)CC(C)(C)C[C@H]3[C@]12C`, for which the Activity in the data set on BV-2 [2] turned out to be 12 µM. Further, the viability at 24 h, 20 µM in data set [5] stood at 83%.

For `C=C1C(=O)C=C2C=C3[C@@H](O)C(C)(C)C[C@@]3(O)[C@]12C`, the viability at 24 h, 10 µM in data set [1] turned out to be 77%. For the same molecule, the inhibition (as a rule, the share of the control response that was lost under treatment) with BV-2 [6] was “Dose-dependent effect”. Also, the Activity in the data set with BV-2 [2] was found to be 8 µM. Also, the inhibition at 5 µM in the data set with BV-2 [7] was 53%. Also, the viability at 24 h, 5 µM in data set [3] worked out at 87%. In data set [4], the viability at 24 h, 2 µM is 94%. Besides, in data set [5], the viability at 24 h, 20 µM came out at 39%.

Take `C[C@H]1[C@@H](O)C[C@]2(O)C[C@@]3(O)CC(C)(C)C[C@H]3[C@]12C`: the Activity with BV-2 [2] was determined as 13 µM.

With `C[C@@H]1[C@@H](O)C[C@]2(O)[C@H](O)C3=CC(C)(C)C[C@H]3[C@]12C`, the Activity with BV-2 [2] amounted to 14 µM. For the same molecule, in data set [5], the viability at 24 h, 20 µM stood at 87%.

In the case of `C[C@H]1C(=O)C=C2C=C3C(=O)C(C)(C)C[C@@]3(O)[C@@]21C`, the viability at 24 h, 10 µM in data set [1] was 23%. Besides, the Activity with BV-2 [2] is 4 µM. Also, the viability at 24 h, 20 µM in data set [5] amounted to 11%.

For the molecule `C=C1[C@H](O)C[C@]2(O)C[C@]3(O)CC(C)(C)C[C@]3(O)[C@]12C`, the viability at 24 h, 10 µM in data set [1] amounted to 73%. For the same molecule, the inhibition entry with BV-2 [6] is “Dose-dependent effect”. Further, the inhibition at 20 µM with BV-2 [8] was 47%. The Activity in the data set on BV-2 [2] is 8 µM. In data set [3], the viability at 24 h, 5 µM was found to be 82%. Besides, the viability at 24 h, 2 µM in data set [4] came to 93%. The viability at 24 h, 20 µM in data set [5] was 67%.

With `C[C@@H]1[C@@H](O)C[C@]2(O)CC3=C(CC(C)(C)C3=O)[C@]12C`, the Activity in the data set with BV-2 [2] was 11.6 µM. Besides, the viability at 24 h, 20 µM in data set [5] was determined as 97%.

Take `C=C1C(=O)C=C2C[C@@]3(O)CC(C)(C)C[C@H]3[C@]12C`: the viability at 24 h, 10 µM in data set [1] worked out at 22%. In addition, in the data set on BV-2 [2], the Activity came to 4 µM. Further, the viability at 24 h, 20 µM in data set [5] came out at 12%.

As for `C[C@H]1C(=O)C=C2C=C3[C@@H](O)C(C)(C)C[C@@]3(O)[C@@]21C`, the Activity with BV-2 [2] is 12 µM. Besides, the viability at 24 h, 20 µM in data set [5] is 71%.
